Data reported in article PMC6099226 (Diabetes, Obesity & Metabolism, 2018).

Key:
Format in all cases: in vivo, human
adults with T2DM [1] = assay: Analysis of GI AEs
How it was run: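 Adults with T2DM from four phase III trials received once-weekly subcutaneous injections, escalated every 4 weeks (0.25, 0.5, 1.0 mg). Nausea reports were counted from baseline to week 30. Proportions were plotted against time by dose, with each dose split into high/low exposure halves by Cavg at the maintenance dose. Logistic regression adjusted for trial, sex, age group, escalation regimen and Japanese race. LOCF and completer sensitivity analyses were run.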

[2] = Semaglutide exposure: average steady-state concentration; conditions: mean Cavg at steady state
How it was run: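 Plasma samples were taken 4–5 times per participant, at weeks 4, 8, 16 and 30, plus week 56 except in SUSTAIN 1. Assay was validated LC-MS/MS with LLOQ 0.729 nmol/L; samples below it were excluded. Average steady-state concentration at the randomized once-weekly subcutaneous maintenance dose was derived from individual clearance estimates of a population-PK analysis.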

adults with T2DM [3] = conditions: semaglutide 0.5 and 1.0 mg
adults with T2DM [4] = assay: Exposure-response analysis of elevated serum calcitonin
How it was run: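 Serum calcitonin was measured by chemiluminescent immunometric assay (range 2.0–2000 pg/mL). Only participants with normal baseline values and post-baseline data were included, without imputation. The proportion with elevated calcitonin at any time until end-of-treatment was plotted with 95% CI against Cavg quantiles, with placebo at zero exposure. A covariate-adjusted exposure-response model was fitted.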

In the case of `CC[C@H](C)[C@H](NC(=O)[C@H](Cc1ccccc1)NC(=O)[C@H](CCC(=O)O)NC(=O)[C@H](CCCCNC(=O)COCCOCCNC(=O)COCCOCCNC(=O)CC[C@H](NC(=O)CCCCCCCCCCCCCCCCC(=O)O)C(=O)O)NC(=O)[C@H](C)NC(=O)[C@H](C)NC(=O)[C@H](CCC(N)=O)NC(=O)CNC(=O)[C@H](CCC(=O)O)NC(=O)[C@H](CC(C)C)NC(=O)[C@H](Cc1ccc(O)cc1)NC(=O)[C@H](CO)NC(=O)[C@H](CO)NC(=O)[C@@H](NC(=O)[C@H](CC(=O)O)NC(=O)[C@H](CO)NC(=O)[C@@H](NC(=O)[C@H](Cc1ccccc1)NC(=O)[C@@H](NC(=O)CNC(=O)[C@H](CCC(=O)O)NC(=O)C(C)(C)NC(=O)[C@@H](N)Cc1cnc[nH]1)[C@@H](C)O)[C@@H](C)O)C(C)C)C(=O)N[C@@H](C)C(=O)N[C@@H](Cc1c[nH]c2ccccc12)C(=O)N[C@@H](CC(C)C)C(=O)N[C@H](C(=O)N[C@@H](CCCNC(=N)N)C(=O)NCC(=O)N[C@@H](CCCNC(=N)N)C(=O)NCC(=O)O)C(C)C` [semaglutide], the “proportion of participants reporting nausea” value (adults with T2DM [1]; during the first 4 weeks, also for participants with high exposure) is reported as under 7%, the “concentration of semaglutide estimated to be tolerated without nausea by 95% of participants” value (adults with T2DM [1]; week 1) is reported as under 0.005 µM and the “concentration of semaglutide estimated to be tolerated without nausea by 95% of participants” value (adults with T2DM [1]; week 30) is reported as over 0.03 µM. For the same compound, the Semaglutide exposure ([2]; All men, dose 0.5 mg once weekly) was 15.0 nmol/L, the Semaglutide exposure ([2]; All men, dose 1.0 mg once weekly) was 29.9 nmol/L and the Semaglutide exposure ([2]; All participants, dose 0.5 mg once weekly) was 15.3 nmol/L. The Semaglutide exposure ([2]; All participants, dose 1.0 mg once weekly) was 30.6 nmol/L, the Semaglutide exposure ([2]; All women, dose 0.5 mg once weekly) was 15.9 nmol/L and the Semaglutide exposure ([2]; All women, dose 1.0 mg once weekly) was 31.7 nmol/L. The “increase from baseline to end‐of‐trial in mean resting pulse rate” value (adults with T2DM [3]) was 2−4 bpm, the “proportion of participants with serum calcitonin concentrations above the reference ranges” value (adults with T2DM [4]; any time after baseline until end‐of‐treatment, 36 of 1395 participants, placebo data included in the analysis) was 2.6% and the “dependence of elevated calcitonin levels on exposure” value (adults with T2DM [4]; range of exposures achieved with 0.5 and 1.0 mg, no effect vs placebo) was “independent of exposure”.
